Type in all cases: cell-based
In experiment [1] the target is T1, von Hippel-Lindau disease tumor suppressor/Bromodomain-containing protein 9 (Homo sapiens) (UniProt Q9H8M2+P40337). The experiment is described as follows: PROTAC activity at VHL/BRD9 in human Ri-1 cells assessed as remaining BRD9 protein level at 100 nM incubated for 2 hrs by Western blot analysis relative to control. The procedure, abridged: (§1)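 Ri-1 cells exposed to compound for the stated time before harvest; BRD9, BRD7 and β-actin measured by Western blot, band intensities quantified and set against DMSO-treated control.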
T1 sequence (P40337 whole entry, looked up): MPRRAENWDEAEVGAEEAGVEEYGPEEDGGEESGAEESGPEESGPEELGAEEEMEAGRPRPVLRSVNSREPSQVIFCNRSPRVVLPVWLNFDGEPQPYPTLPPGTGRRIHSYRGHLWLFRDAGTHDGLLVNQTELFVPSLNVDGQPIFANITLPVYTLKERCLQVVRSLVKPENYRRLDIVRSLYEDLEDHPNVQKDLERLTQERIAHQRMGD
T1 sequence (Q9H8M2 whole entry, looked up): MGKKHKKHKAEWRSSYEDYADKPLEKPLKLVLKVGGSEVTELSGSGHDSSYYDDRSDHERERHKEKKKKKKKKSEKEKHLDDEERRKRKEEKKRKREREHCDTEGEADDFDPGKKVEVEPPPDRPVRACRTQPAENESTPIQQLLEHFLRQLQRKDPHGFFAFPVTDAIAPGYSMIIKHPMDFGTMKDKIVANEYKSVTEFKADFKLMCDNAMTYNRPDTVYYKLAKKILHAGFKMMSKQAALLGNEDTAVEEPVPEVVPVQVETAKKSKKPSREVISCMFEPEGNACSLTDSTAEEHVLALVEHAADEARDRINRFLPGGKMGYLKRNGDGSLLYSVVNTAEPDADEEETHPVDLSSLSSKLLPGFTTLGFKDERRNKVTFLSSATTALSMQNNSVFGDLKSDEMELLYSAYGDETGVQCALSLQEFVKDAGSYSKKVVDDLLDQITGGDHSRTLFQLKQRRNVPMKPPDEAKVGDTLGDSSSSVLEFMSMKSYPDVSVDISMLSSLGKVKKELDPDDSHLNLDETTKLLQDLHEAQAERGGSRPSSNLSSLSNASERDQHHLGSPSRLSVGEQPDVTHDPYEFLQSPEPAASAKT
In general terms: A western blot detects proteins with antibodies after separation by electrophoresis.

For experiment [2], the target named is T2, von Hippel-Lindau disease tumor suppressor/Bromodomain-containing protein 7 (Homo sapiens) (UniProt Q9NPI1+P40337). As to the kind of experiment: PROTAC activity at VHL/BRD7 in human HeLa cells assessed as remaining BRD7 protein level at 1 uM incubated for 4 hrs by Western blot analysis relative to control.
T2 sequence (P40337 whole entry, looked up): as the sequence (P40337 whole entry, looked up) above
T2 sequence (Q9NPI1 whole entry, looked up): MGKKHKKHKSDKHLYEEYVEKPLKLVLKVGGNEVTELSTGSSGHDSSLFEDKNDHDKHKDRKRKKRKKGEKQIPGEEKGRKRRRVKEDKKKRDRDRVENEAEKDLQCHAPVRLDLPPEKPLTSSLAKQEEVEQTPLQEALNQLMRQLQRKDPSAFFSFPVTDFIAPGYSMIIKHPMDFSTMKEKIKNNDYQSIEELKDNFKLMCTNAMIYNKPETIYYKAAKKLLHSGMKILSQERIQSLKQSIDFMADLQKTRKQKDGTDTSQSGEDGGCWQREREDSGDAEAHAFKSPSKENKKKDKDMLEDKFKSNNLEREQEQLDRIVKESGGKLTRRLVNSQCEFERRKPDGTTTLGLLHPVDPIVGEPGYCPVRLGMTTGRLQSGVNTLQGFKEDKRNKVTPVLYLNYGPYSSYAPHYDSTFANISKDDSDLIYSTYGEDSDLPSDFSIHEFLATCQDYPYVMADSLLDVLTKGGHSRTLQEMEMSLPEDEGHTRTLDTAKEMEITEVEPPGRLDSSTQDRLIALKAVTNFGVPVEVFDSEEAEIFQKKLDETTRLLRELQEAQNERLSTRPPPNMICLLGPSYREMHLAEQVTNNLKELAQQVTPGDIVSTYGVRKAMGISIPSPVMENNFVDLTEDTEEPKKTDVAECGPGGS
Experiment [3] concerns the target T2, von Hippel-Lindau disease tumor suppressor/Bromodomain-containing protein 7 (Homo sapiens). The experiment is described as follows: PROTAC activity at VHL/BRD7 in human Ri-1 cells assessed as remaining BRD7 protein level at 10000 nM incubated for 2 hrs by Western blot analysis relative to control. The procedure, abridged: as §1
Experiment [4] concerns the target T1, von Hippel-Lindau disease tumor suppressor/Bromodomain-containing protein 9 (Homo sapiens). The experiment is described as follows: PROTAC activity at VHL/BRD9 in human Ri-1 cells assessed as remaining BRD9 protein level at 1 nM incubated for 8 hrs by Western blot analysis relative to control. The procedure, abridged: as §1
Experiment [5] has as its target T2, von Hippel-Lindau disease tumor suppressor/Bromodomain-containing protein 7 (Homo sapiens). The experiment is described as follows: PROTAC activity at VHL/BRD7 in human Ri-1 cells assessed as remaining BRD7 protein level at 1 nM incubated for 2 hrs by Western blot analysis relative to control.
Experiment [6] has the same target. The experiment is described as follows: PROTAC activity at VHL/BRD7 in human Ri-1 cells assessed as remaining BRD7 protein level at 100 nM incubated for 2 hrs by Western blot analysis relative to control. The gist of the method:
as §1

The target is the same in experiment [7]. The experiment is described as follows: PROTAC activity at VHL/BRD7 in human Ri-1 cells assessed as remaining BRD7 protein level at 1 uM incubated for 8 hrs by Western blot analysis relative to control.
The target of experiment [8] is T1, von Hippel-Lindau disease tumor suppressor/Bromodomain-containing protein 9 (Homo sapiens). As to the kind of experiment: PROTAC activity at VHL/BRD9 in human Ri-1 cells assessed as remaining BRD9 protein level at 10000 nM incubated for 2 hrs by Western blot analysis relative to control. The procedure, abridged:
as §1

Experiment [9] has the same target. The experiment is described as follows: PROTAC activity at VHL/BRD9 in human Ri-1 cells assessed as remaining BRD9 protein level at 1 uM incubated for 8 hrs by Western blot analysis relative to control. The procedure, abridged: as §1
Experiment [10] has as its target T2, von Hippel-Lindau disease tumor suppressor/Bromodomain-containing protein 7 (Homo sapiens). As to the kind of experiment: PROTAC activity at VHL/BRD7 in human Ri-1 cells assessed as remaining BRD7 protein level at 1 nM incubated for 8 hrs by Western blot analysis relative to control.
The target of experiment [11] is T1, von Hippel-Lindau disease tumor suppressor/Bromodomain-containing protein 9 (Homo sapiens). The experiment is described as follows: PROTAC activity at VHL/BRD9 in human Ri-1 cells assessed as remaining BRD9 protein level at 10 nM incubated for 8 hrs by Western blot analysis relative to control. The gist of the method:
as §1

Experiment [12] concerns the target T2, von Hippel-Lindau disease tumor suppressor/Bromodomain-containing protein 7 (Homo sapiens). The experiment is described as follows: PROTAC activity at VHL/BRD7 in human Ri-1 cells assessed as remaining BRD7 protein level at 1 uM incubated for 2 hrs by Western blot analysis relative to control.
The target is the same in experiment [13]. The experiment is described as follows: PROTAC activity at VHL/BRD7 in human Ri-1 cells assessed as remaining BRD7 protein level at 0.1 nM incubated for 8 hrs by Western blot analysis relative to control.
Experiment [14] has the same target. The experiment is described as follows: PROTAC activity at VHL/BRD7 in human Ri-1 cells assessed as remaining BRD7 protein level at 10 nM incubated for 2 hrs by Western blot analysis relative to control.
The target is the same in experiment [15]. As to the kind of experiment: PROTAC activity at VHL/BRD7 in human Ri-1 cells assessed as remaining BRD7 protein level at 100 nM incubated for 8 hrs by Western blot analysis relative to control. The procedure, abridged: as §1
Experiment [16] addresses T1, von Hippel-Lindau disease tumor suppressor/Bromodomain-containing protein 9 (Homo sapiens). As to the kind of experiment: PROTAC activity at VHL/BRD9 in human Ri-1 cells assessed as remaining BRD9 protein level at 10 nM incubated for 2 hrs by Western blot analysis relative to control. The gist of the method:
as §1

Experiment [17] has the same target. The experiment is described as follows: PROTAC activity at VHL/BRD9 in human Ri-1 cells assessed as remaining BRD9 protein level at 1 nM incubated for 2 hrs by Western blot analysis relative to control. The procedure, abridged:
as §1

For experiment [18] the target is unchanged. As to the kind of experiment: PROTAC activity at VHL/BRD9 in human Ri-1 cells assessed as remaining BRD9 protein level at 100 nM incubated for 8 hrs by Western blot analysis relative to control. The gist of the method:
as §1

For experiment [19] the target is unchanged. The experiment is described as follows: PROTAC activity at VHL/BRD9 in human Ri-1 cells assessed as remaining BRD9 protein level at 1 uM incubated for 2 hrs by Western blot analysis relative to control. The procedure, abridged: as §1
The target in experiment [20] is T2, von Hippel-Lindau disease tumor suppressor/Bromodomain-containing protein 7 (Homo sapiens). As to the kind of experiment: PROTAC activity at VHL/BRD7 in human Ri-1 cells assessed as remaining BRD7 protein level at 10 nM incubated for 8 hrs by Western blot analysis relative to control. The procedure, abridged:
as §1

Experiment [21] deals with T1, von Hippel-Lindau disease tumor suppressor/Bromodomain-containing protein 9 (Homo sapiens). As to the kind of experiment: PROTAC activity at VHL/BRD9 in human Ri-1 cells assessed as remaining BRD9 protein level at 0.1 nM incubated for 8 hrs by Western blot analysis relative to control. The procedure, abridged: as §1
The target in experiment [22] is T2, von Hippel-Lindau disease tumor suppressor/Bromodomain-containing protein 7 (Homo sapiens). As to the kind of experiment: PROTAC activity at VHL/BRD7 in human Ri-1 cells assessed as BRD7 protein degradation at 100 nM incubated for 4 hrs by Western blot analysis.
Experiment [23] has the same target. As to the kind of experiment: PROTAC activity at VHL/BRD7 in human Ri-1 cells assessed as BRD7 protein degradation at 100 nM incubated for 4 hrs by MS proteomics analysis.
In experiment [24] the target is T1, von Hippel-Lindau disease tumor suppressor/Bromodomain-containing protein 9 (Homo sapiens). The experiment is described as follows: PROTAC activity at VHL/BRD9 in human Ri-1 cells assessed as BRD9 protein degradation at 100 nM incubated for 4 hrs by Western blot analysis. The gist of the method: as §1
Experiment [25] shares this target. The experiment is described as follows: PROTAC activity at VHL/BRD9 in human Ri-1 cells assessed as BRD9 protein degradation at 100 nM incubated for 4 hrs by MS proteomics analysis. The procedure, abridged: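 RI-1 cells treated in triplicate with compound (100 nM) or DMSO for 4 h; whole-cell proteome quantified by MS (6273 proteins), fold change versus control with t-test P-values.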

Activity calls are given as the source filed them. The calls are words filed in the database; no cut-off is given here.

As for `COc1cc(-c2cn(C)c(=O)c3cnccc23)cc(OC)c1CN1CCN(CCOCCOc2cc(-c3scnc3C)ccc2CNC(=O)[C@@H]2C[C@@H](O)CN2C(=O)[C@@H](NC(=O)C2(F)CC2)C(C)(C)C)CC1`, the Activity in experiment [1] is 50%; in [2] it was 8%; in experiment [3] it was 33%; in experiment [4], 109%; in experiment [5], 101%; in experiment [6] it was 75%. The Activity came out at 8% in [7]; 66% in experiment [8]; 6% in experiment [9]; 155% in experiment [10]; 103% in experiment [11]; 63% in experiment [12]. Besides, the Activity in experiment [13] came out at 155%; in [14], 123%; in experiment [15] it was 152%; in experiment [16] it was 113%; in experiment [17], 110%; in experiment [18], 63%. Moreover, the Activity in experiment [19] was 44%; in experiment [20], 155%; in experiment [21], 117%.
Consider `COc1cc(-c2cn(C)c(=O)c3cnccc23)cc(OC)c1CN1CCN(CCCCCOc2cc(-c3scnc3C)ccc2CNC(=O)[C@@H]2C[C@H](O)CN2C(=O)[C@@H](NC(=O)C2(F)CC2)C(C)(C)C)CC1`, for which the outcome in experiment [22], in experiment [23], in [24] and in experiment [25] was inactive.
